According to ChEMBL document CHEMBL1129476, “In vivo activity and hydrophobicity of cytostatic aziridinyl quinones” (J Med Chem, 1996):

Key:
Fungi = assay: log 1/MIC for fungi in mmol/L; assay type: functional
[1] = log 1/anion production.; assay type: functional
[2] = Observed rate of hydrolysis (logKobs) (pH=4.0); assay type: ADME
Procedure, shortened: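 Hydrolysis followed by cyclic voltammetry at 20 °C in deaerated 0.1 M acetate buffers (pH 5.0–3.5) or 0.02 M NaH2PO4 (pH 3.5, 3.0), ionic strength 0.1 M (NaNO3). Decrease of the parent cathodic peak tracked over time. Pseudo-first-order kobs from linear regression of log concentration versus time.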

[3] = E1/2 for the half-wave potential at pH=7.0 in V57; assay type: ADME
L1210 [4] = assay: log 1/D125 for the dose (mmol/kg) to give 125%T/C ratio (L1210) in vivo; assay type: functional, Mus musculus
[5] = Electrochemically observed pKa (pKred) of aziridines; assay type: physicochemical; details: read-out: pKred
B16 = assay: log 1/D125 or the dose (mmol/kg) to give 125%T/C ratio (B16) in vivo; assay type: functional, Mus musculus
[6] = log 1/LD50 for LD50 (mmol/kg); assay type: ADME
L1210 [7] = assay: log 1/ID75 for the in vitro clonogenic L1210 assay with ID75 in umol/L; assay type: functional, Mus musculus
[8] = HPLC capacity factor (logK); assay type: ADME
[9] = Partition coefficient (logP); assay type: physicochemical; details: octanol/water
Procedure, shortened: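 Micro shake-flask: buffered aqueous compound solution (pH 6.50) shaken with an equal volume of water-saturated 1-octanol at room temperature, 3 × 120 s. Centrifuged 14000g, 15 min. Aqueous phase analysed by RP-HPLC against the unshaken solution (methanol 30, 50 or 70 wt%, 1.0 mL/min, UV 254 nm). Run in duplicate, or quadruplicate if needed.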

[10] = log KGSH for the rate k of glutathione (GSH) consumption in 1/s; assay type: functional

Log K [8]	Compound	Log 1/MIC (mM L-1) (Fungi)	E 1/2 [3]	pKa [5]	Log 1/ID75 (uM L-1) (L1210 [7])	other results
–	O=C1C(Cl)=C(N2CC2)C(=O)C(Cl)=C1N1CC1	1.63	-0.133	–	–	Log 1/conc (mM min-1 L-1) [1]: 2.74; Log Kobs [2]: -4.7
–	CC1CN1C1=C(Cl)C(=O)C(N2CC2C)=C(Cl)C1=O (stereo not given)	1.16	-0.125	–	–	Log 1/conc (mM min-1 L-1) [1]: 2.65; Log Kobs [2]: -4.15; Log 1/D125 (L1210) (mM kg-1) (L1210 [4]): 1.16
–	CC1=C(N2CC2C)C(=O)C(C)=C(N2CC2C)C1=O (stereo not given)	–	-0.187	8.6	–	Log Kobs [2]: -2.61; Log 1/D125 (mM kg-1) (B16): 2.27; Log 1/D125 (L1210) (mM kg-1) (L1210 [4]): 1.47; Log 1/LD50 (mM kg-1) [6]: 1.4
–	O=C1C(N2CCCC2)=C(N2CC2)C(=O)C(N2CCCC2)=C1N1CC1	–	-0.315	10.6	–	Log 1/D125 (mM kg-1) (B16): 2.4; Log 1/D125 (L1210) (mM kg-1) (L1210 [4]): 2.07
–	CC1=C(C)C(=O)C(N2CC=CC2)=CC1=O	-0.17	-0.311	–	-0.71	–
0.587	O=C1C=C(N2CCCC2)C(=O)C=C1N1CCCC1	-0.38	-0.439	–	-1.61	–
0.607	CC1=CC(=O)c2ccccc2C1=O [MENADIONE]	–	–	–	–	–
–	COC1=C(N2CC2)C(=O)C(OC)=C(N2CC2)C1=O	–	-0.179	8	0.15	Log Kobs [2]: -3.26; Log 1/D125 (mM kg-1) (B16): 3.53; Log 1/D125 (L1210) (mM kg-1) (L1210 [4]): 2.38
0.748	O=C1C=C(Br)C(=O)c2ccccc21 [2-Bromo-1,4-naphthoquinone]	–	–	–	–	–
-0.611	C/N=C1C=C(O)/C(=N/C)C=C/1O	–	–	–	–	logP [9]: 0.34
-0.005	O=C1/C(=N/CCO)C=C(O)c2ccccc21	–	–	–	–	logP [9]: 1.23
–	CC1=C(N2CC2)C(=O)C(CCO)=C(N2CC2)C1=O	0.44	–	8.6	1.51	Log 1/conc (mM min-1 L-1) [1]: 0.95; Log Kobs [2]: -4; Log 1/D125 (mM kg-1) (B16): 3.6; Log 1/D125 (L1210) (mM kg-1) (L1210 [4]): 3.37; logP [9]: 0.18; Log 1/LD50 (mM kg-1) [6]: 1.39
–	CC1CN1C1=C(F)C(=O)C(N2CC2C)=C(N2CC2C)C1=O (stereo not given)	1.18	-0.195	8.2	2.01	Log 1/LD50 (mM kg-1) [6]: 1.45
–	NC(=O)OCCC1=C(N2CC2)C(=O)C(Br)=C(N2CC2)C1=O	0.25	-0.201	8.9	2.45	Log 1/conc (mM min-1 L-1) [1]: 2.48; Log Kobs [2]: -4.49; Log 1/D125 (mM kg-1) (B16): 2.68; Log 1/D125 (L1210) (mM kg-1) (L1210 [4]): 2; Log k GSH (s-1) [10]: -3.6; Log 1/LD50 (mM kg-1) [6]: 1.05
0.659	O=C1C=C(Cl)C(=O)c2ccccc21	–	–	–	–	logP [9]: 2.15
0.591	CN(C)C1=CC(=O)c2ccccc2C1=O	–	–	–	–	–
0.736	O=C1C=C(N2CCCC2)C(=O)c2ccccc21	–	–	–	–	–
–	CC1CN1C1=C(Br)C(=O)C(N2CC2C)=C(Br)C1=O (stereo not given)	1.28	–	–	0.77	Log 1/conc (mM min-1 L-1) [1]: 2.8; Log Kobs [2]: -3.45
–	O=C1C(F)=C(N2CC2)C(=O)C(F)=C1N1CC1	1.75	-0.087	7.2	–	Log 1/conc (mM min-1 L-1) [1]: 1.72; Log Kobs [2]: -4.03; Log k GSH (s-1) [10]: -2.21

Log K [8]	Compound	Log 1/MIC (mM L-1) (Fungi)	E 1/2 [3]	pKa [5]	Log 1/ID75 (uM L-1) (L1210 [7])	other results
–	CC1=C(C)C(=O)C(N2CCCC2)=CC1=O	-0.3	-0.303	–	-1.7	–
–	CN(CCO)C1=C(N2CC2)C(=O)C(N(C)CCO)=C(N2CC2)C1=O	–	-0.225	9.7	0.09	–
–	CC1=CC(=O)C=CC1=O [Cresoquinone]	–	–	–	–	logP [9]: 0.73
–	C/N=C1C(O)=C(N2CC2)/C(=N\C)C(O)=C\1N1CC1	–	-0.415	8.5	0.32	Log 1/D125 (mM kg-1) (B16): 3.14; Log 1/D125 (L1210) (mM kg-1) (L1210 [4]): 2.49; logP [9]: 0.13
0.129	NC1=CC(=O)c2ccccc2C1=O	–	–	–	–	logP [9]: 1.88
-0.004	CN(C)C1=CC(=O)C(N(C)C)=CC1=O	–	–	–	–	–
–	O=C1C(N2CC2)=C(N2CC2)C(=O)C(N2CC2)=C1N1CC1	0.95	-0.245	7.7	0.9	Log Kobs [2]: -3.7
–	COC1=C(C)C(=O)C(N2CCCC2)=CC1=O	-0.26	-0.315	–	-1.66	–
0.279	C/N=C1\C=C(O)c2ccccc2C1=O	–	–	–	–	logP [9]: 1.74
–	CC1=C(N2C(C)C2C)C(=O)C(Br)=C(N2C(C)C2C)C1=O (stereo not given)	–	–	–	–	Log Kobs [2]: -1.15; Log 1/D125 (L1210) (mM kg-1) (L1210 [4]): 0.69; Log 1/LD50 (mM kg-1) [6]: 0.63
–	C/N=C1C(O)=C(N2CC2C)/C(=N\C)C(O)=C\1N1CC1C (stereo not given)	–	-0.4	9.3	–	Log 1/D125 (mM kg-1) (B16): 2.33; Log 1/D125 (L1210) (mM kg-1) (L1210 [4]): 2.19
–	OCC/N=C1C(O)=C(N2CC2)/C(=N\CCO)C(O)=C/1N1CC1	–	-0.385	9.5	0.42	Log Kobs [2]: -2.8; Log 1/D125 (mM kg-1) (B16): 3.94; Log 1/D125 (L1210) (mM kg-1) (L1210 [4]): 3.39
–	NC1=C(N2CC2)C(=O)C(N)=C(N2CC2)C1=O	–	–	–	1.16	–
0.136	CC1=CC(=O)C=C(C)C1=O	–	–	–	–	–
0.259	NC1=C(Cl)C(=O)c2ccccc2C1=O	–	–	–	–	–
–	CCOC(=O)NC1=CC(=O)C(NC(=O)OCC)=CC1=O	0.85	–	–	0.09	–
–	CC1CN1C1=C(N2CCCC2)C(=O)C(N2CC2C)=C(N2CCCC2)C1=O (stereo not given)	–	-0.303	11.1	–	–
0.896	O=C1C=C(N2CC=CC2)C(=O)c2ccccc21	–	–	–	–	–
–	O=C1C=C(N2CC=CC2)C(=O)C=C1N1CC=CC1	-0.52	–	–	-1.62	–

Compound	Log K [8]	Log 1/MIC (mM L-1) (Fungi)	E 1/2 [3]	pKa [5]	Log 1/ID75 (uM L-1) (L1210 [7])	other results
O=C1C=CC(=O)c2ccccc21 [NAPHTHOQUINONE]	0.299	–	–	–	–	–
O=C1C=CC(=O)C=C1 [BENZOQUINONE]	-0.466	–	–	–	–	–
CC1CN1C1=C(F)C(=O)C(N2CC2C)=C(F)C1=O (stereo not given)	0.444	1.5	-0.093	7.9	1.49	Log 1/conc (mM min-1 L-1) [1]: 1.77; Log 1/LD50 (mM kg-1) [6]: 1.5
CC1CN1C1=CC(=O)C(N2CC2C)=CC1=O (stereo not given)	0.152	0.44	-0.115	8.1	1.03	Log 1/conc (mM min-1 L-1) [1]: 1.75; Log Kobs [2]: -1.55; Log 1/D125 (mM kg-1) (B16): 2.12; Log 1/D125 (L1210) (mM kg-1) (L1210 [4]): 1.64; Log 1/LD50 (mM kg-1) [6]: 1.16
CC1=C(N2CC2)C(=O)C(Br)=C(N2CC2)C1=O	0.279	1.45	-0.185	8.7	2.76	Log 1/conc (mM min-1 L-1) [1]: 2.45; Log Kobs [2]: -4.45; Log 1/D125 (mM kg-1) (B16): 2.09; Log 1/LD50 (mM kg-1) [6]: 1.44
CC1CN1C1=CC(=O)c2ccccc2C1=O (stereo not given)	0.611	–	–	–	–	–
CC1=C(N2CC2)C(=O)C(Cl)=C(N2CC2)C1=O	0.2	–	-0.197	8.5	2.41	Log 1/conc (mM min-1 L-1) [1]: 2.42; Log Kobs [2]: -4.32; Log 1/D125 (mM kg-1) (B16): 2.68; Log 1/D125 (L1210) (mM kg-1) (L1210 [4]): 1.99
O=C1C=C(N2CC2)C(=O)c2ccccc21	0.346	–	–	–	–	–
CC1=C(C)C(=O)C(C)=C(C)C1=O [DUROQUINONE]	0.776	–	–	–	–	logP [9]: 2.12
